Assay results reported in ChEMBL document CHEMBL1123503, “Synthesis and biological activity of 3-amino-5-(3,5-diamino-6-chloropyrazin-2-yl)-1,2,4-oxadiazole: an amiloride prodrug” (1986).

Assays:
Rattus norvegicus [1] = assay: Compound was evaluated for diuretic activity determined by the ability to induce electrolytic excretion (Na+) at a time period of 0-5 hr for dose 27 mg/kg; format: functional, Urine
Method in brief: (§1)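 Female Sprague-Dawley rats weighing 160-170 g were dosed orally at 3, 9, 27 or 81 mg/kg, housed three per cage, with three cages per dose. Urinary Na+, K+ and Cl- (mequiv × 100) and urine volume (mL) were measured over 0-5 h and 0-24 h after dosing. A placebo group was run alongside.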

Rattus norvegicus [2] = assay: Compound was evaluated for diuretic activity determined by the ability to induce electrolytic excretion (Cl-) at a time period of 0-5 hr for dose 9 mg/kg; format: functional, Urine; method in brief: as §1
Rattus norvegicus [3] = assay: Compound was evaluated for diuretic activity determined by the ability to induce electrolytic excretion (K+) at a time period of 0-24 hr for dose 9 mg/kg; format: functional, Urine; method in brief: as §1
Rattus norvegicus [4] = assay: Urine volumes in Sprague-Dawley rats was determined at time period of 0-5 hours at 27 mg/kg; format: functional; method in brief: as §1
Rattus norvegicus [5] = assay: Compound was evaluated for diuretic activity determined by the ability to induce electrolytic excretion (K+) at a time period of 0-24 hr for dose 81 mg/kg; format: functional, Urine; design: unit: mequiv × 100; method in brief: as §1
Canis familiaris [6] = assay: Diuretic activity in mongrel dog was determined by the ability of compound to induce electrolytic excretion (CL-) at a time period of 0-5 hr after administration of 5 mg/kg dose.
Rattus norvegicus [7] = assay: Compound was evaluated for diuretic activity determined by the ability to induce electrolytic excretion (Cl-) at a time period of 0-5 hr for dose 3 mg/kg; format: functional, Urine; method in brief: as §1
Rattus norvegicus [8] = assay: Compound was evaluated for diuretic activity determined by the ability to induce electrolytic excretion (K+) at a time period of 0-24 hr for dose 3 mg/kg; format: functional, Urine; method in brief: as §1
Rattus norvegicus [9] = assay: Compound was evaluated for diuretic activity determined by the ability to induce electrolytic excretion (K+) at a time period of 0-5 hr for dose 3 mg/kg; format: functional, Urine; method in brief: as §1
Rattus norvegicus [10] = assay: Compound was evaluated for diuretic activity determined by the ability to induce electrolytic excretion (Na+) at a time period of 0-24 hr for dose 81 mg/kg; format: functional, Urine; method in brief: as §1
Rattus norvegicus [11] = assay: Compound was evaluated for diuretic activity determined by the ability to induce electrolytic excretion (Cl-) at a time period of 0-24 hr for dose 9 mg/kg; format: functional, Urine; method in brief: as §1
Canis familiaris [12] = assay: Diuretic activity in mongrel dog was determined by the ability to induce electrolytic excretion (Na+) at a time period of 0-5 hr after administration of 5 mg/kg dose.
Rattus norvegicus [13] = assay: Compound was evaluated for diuretic activity determined by the ability to induce electrolytic excretion (K+) at a time period of 0-5 hr for dose 9 mg/kg; format: functional, Urine; method in brief: as §1
Rattus norvegicus [14] = assay: Compound was evaluated for diuretic activity determined by the ability to induce electrolytic excretion (Cl-) at a time period of 0-24 hr for dose 27 mg/kg; format: functional, Urine; method in brief: as §1
Rattus norvegicus [15] = assay: Compound was evaluated for diuretic activity determined by the ability to induce electrolytic excretion (K+) at a time period of 0-5 hr for dose 81 mg/kg; format: functional, Urine; method in brief: as §1
Rattus norvegicus [16] = assay: Compound was evaluated for diuretic activity determined by the ability to induce electrolytic excretion (Cl-) at a time period of 0-5 hr for dose 81 mg/kg; format: functional, Urine; method in brief: as §1
Rattus norvegicus [17] = assay: Compound was evaluated for diuretic activity determined by the ability to induce electrolytic excretion (K+) at a time period of 0-24 hr for dose 27 mg/kg; format: functional, Urine; method in brief: as §1
Rattus norvegicus [18] = assay: Compound was evaluated for diuretic activity determined by the ability to induce electrolytic excretion (Na+) at a time period of 0-24 hr for dose 9 mg/kg; format: functional, Urine; method in brief: as §1
Rattus norvegicus [19] = assay: Compound was evaluated for diuretic activity determined by the ability to induce electrolytic excretion (Cl-) at a time period of 0-5 hr for dose 27 mg/kg; format: functional, Urine; method in brief: as §1
Rattus norvegicus [20] = assay: Compound was evaluated for diuretic activity determined by the ability to induce electrolytic excretion (Na+) at a time period of 0-24 hr for dose 3 mg/kg; format: functional, Urine; method in brief: as §1
Rattus norvegicus [21] = assay: Compound was evaluated for diuretic activity determined by the ability to induce electrolytic excretion (K+) at a time period of 0-5 hr for dose 27 mg/kg; format: functional, Urine; method in brief: as §1
Rattus norvegicus [22] = assay: Compound was evaluated for diuretic activity determined by the ability to induce electrolytic excretion (Cl-) at a time period of 0-24 hr for dose 3 mg/kg; format: functional, Urine; method in brief: as §1
Rattus norvegicus [23] = assay: Urine volumes was determined at time period of 0-5 hours for dose 27 mg/kg; format: functional
Method in brief: (§2)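 Female Sprague-Dawley rats (160-170 g) were dosed orally at 3-81 mg/kg, with a placebo group. Housing was three rats per cage and three cages per dose. Urinary Na+, K+ and Cl- (mequiv × 100) and urine volume were measured over 0-5 h and 0-24 h.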

Canis familiaris [24] = assay: Diuretic activity in mongrel dog was determined by the ability to induce electrolytic excretion (K+) at a time period of 0-5 hr after administration of 5 mg/kg dose.
Rattus norvegicus [25] = assay: Compound was evaluated for diuretic activity determined by the ability to induce electrolytic excretion (Na+) at a time period of 0-5 hr for dose 81 mg/kg; format: functional, Urine; method in brief: as §1
Rattus norvegicus [26] = assay: Urine volumes in Sprague-Dawley rats was determined at time period of 0-5 hours at 3 mg/kg; format: functional; method in brief: as §1
Rattus norvegicus [27] = assay: Urine volumes was determined in Sprague-Dawley rats was determined at time period of 0-5 hours at 9 mg/kg; format: functional; method in brief: as §1
Rattus norvegicus [28] = assay: Urine volumes in Sprague-Dawley rats was determined at time period of 0-5 hours at 81 mg/kg; format: functional; method in brief: as §1
Rattus norvegicus [29] = assay: Compound was evaluated for diuretic activity determined by the ability to induce electrolytic excretion (Cl-) at a time period of 0-24 hr for dose 81 mg/kg; format: functional, Urine; method in brief: as §1
Rattus norvegicus [30] = assay: Compound was evaluated for diuretic activity determined by the ability to induce electrolytic excretion (Na+) at a time period of 0-24 hr for dose 27 mg/kg; format: functional, Urine; method in brief: as §1
Rattus norvegicus [31] = assay: Compound was evaluated for diuretic activity determined by the ability to induce electrolytic excretion (Na+) at a time period of 0-5 hr for dose 9 mg/kg; format: functional, Urine; method in brief: as §1
Rattus norvegicus [32] = assay: Compound was evaluated for diuretic activity determined by the ability to induce electrolytic excretion (Na+) at a time period of 0-5 hr for dose 3 mg/kg; format: functional, Urine; method in brief: as §1
Rattus norvegicus [33] = assay: Urine volumes was determined at time period of 0-5 hours for dose 9 mg/kg; format: functional; method in brief: as §2
Rattus norvegicus [34] = assay: Urine volumes in Sprague-Dawley rats was determined at time period of 0-5 hours at 9 mg/kg; format: functional; method in brief: as §1

Compound | Diuretic effect (Rattus norvegicus [1]) | Diuretic effect (Rattus norvegicus [2]) | Diuretic effect (Rattus norvegicus [3]) | Urine volume (Rattus norvegicus [4]) | Diuretic effect (Rattus norvegicus [5]) | Diuretic effect (Rattus norvegicus [7]) | Diuretic effect (Rattus norvegicus [8]) | Diuretic effect (Rattus norvegicus [9]) | Diuretic effect (Rattus norvegicus [10]) | Diuretic effect (Rattus norvegicus [11]) | Diuretic effect (Rattus norvegicus [13]) | Diuretic effect (Rattus norvegicus [14]) | Diuretic effect (Rattus norvegicus [15]) | Diuretic effect (Rattus norvegicus [16]) | Diuretic effect (Rattus norvegicus [17]) | Diuretic effect (Rattus norvegicus [18]) | Diuretic effect (Rattus norvegicus [19]) | Diuretic effect (Rattus norvegicus [20]) | Diuretic effect (Rattus norvegicus [21]) | Diuretic effect (Rattus norvegicus [22]) | further results
CN(C)c1nc(N)c(-c2nc(N)no2)nc1Cl | 107 | 48 | 83 | 31 mL | 53 | 40 | 97 | 2 | 352 | 200 | 2 | 270 | 1 | 57 | 82 | 258 | 63 | 202 | 1 | 170 | Diuretic effect (Canis familiaris [6]): 3; Diuretic effect (Canis familiaris [12]): 7.2; Diuretic effect (Rattus norvegicus [23]): 0.6; Diuretic effect (Canis familiaris [24]): 0.6; Diuretic effect (Rattus norvegicus [25]): 108; Urine volume (Rattus norvegicus [26]): 28 mL; Urine volume (Rattus norvegicus [27]): 32 mL; Urine volume (Rattus norvegicus [28]): 30 mL; Diuretic effect (Rattus norvegicus [29]): 267; Diuretic effect (Rattus norvegicus [30]): 341; Diuretic effect (Rattus norvegicus [31]): 88; Diuretic effect (Rattus norvegicus [32]): 64; Diuretic effect (Rattus norvegicus [33]): 7.2
C[n+]1oc(-c2nc(Cl)c(N)nc2N)nc1N.[I-] | 104 | 39 | 92 | 27 mL | 96 | 28 | 139 | 3 | 433 | 204 | 2 | 277 | 7 | 95 | 89 | 296 | 49 | 281 | 4 | 203 | Diuretic effect (Rattus norvegicus [25]): 135; Urine volume (Rattus norvegicus [26]): 25 mL; Urine volume (Rattus norvegicus [34]): 25 mL; Urine volume (Rattus norvegicus [28]): 29 mL; Diuretic effect (Rattus norvegicus [29]): 326; Diuretic effect (Rattus norvegicus [30]): 389; Diuretic effect (Rattus norvegicus [31]): 79; Diuretic effect (Rattus norvegicus [32]): 17
